Results: ChEMBL document CHEMBL1139138, “Pyrrolidine-constrained phenethylamines: The design of potent, selective, and pharmacologically efficacious dipeptidyl peptidase IV (DPP4) inhibitors from a lead-like screening hit” (Bioorg Med Chem Lett, 2007)
pIC50, pKi: −log10 of the molar value.

Assays:
Prolyl endopeptidase FAP = target: T1, Prolyl endopeptidase FAP (Homo sapiens, UniProt Q12884); assay: Inhibition of human FAPalpha
T1 sequence (Q12884 whole entry): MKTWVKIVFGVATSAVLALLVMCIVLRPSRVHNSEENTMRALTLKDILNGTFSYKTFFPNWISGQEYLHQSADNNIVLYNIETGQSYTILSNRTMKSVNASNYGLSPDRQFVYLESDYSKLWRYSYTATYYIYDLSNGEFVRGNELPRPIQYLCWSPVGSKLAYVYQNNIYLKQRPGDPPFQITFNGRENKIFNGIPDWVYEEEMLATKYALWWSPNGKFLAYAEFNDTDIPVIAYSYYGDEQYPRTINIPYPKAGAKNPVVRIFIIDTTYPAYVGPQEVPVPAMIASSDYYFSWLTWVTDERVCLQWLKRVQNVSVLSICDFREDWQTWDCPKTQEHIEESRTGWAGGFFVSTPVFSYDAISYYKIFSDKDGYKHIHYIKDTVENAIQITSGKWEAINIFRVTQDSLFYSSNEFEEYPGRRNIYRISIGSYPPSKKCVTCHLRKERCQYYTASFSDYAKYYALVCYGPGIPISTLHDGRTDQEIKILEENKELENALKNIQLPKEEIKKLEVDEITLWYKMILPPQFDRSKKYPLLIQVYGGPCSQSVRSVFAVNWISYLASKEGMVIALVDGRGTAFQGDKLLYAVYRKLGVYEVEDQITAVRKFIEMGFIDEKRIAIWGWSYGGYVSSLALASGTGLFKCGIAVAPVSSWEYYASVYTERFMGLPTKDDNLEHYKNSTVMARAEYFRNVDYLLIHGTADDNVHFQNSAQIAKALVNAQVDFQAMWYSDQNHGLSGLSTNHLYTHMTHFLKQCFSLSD

Prolyl endopeptidase = target: T2, Prolyl endopeptidase (Homo sapiens, UniProt P48147); assay: Inhibition of human POP
T2 sequence (P48147 whole entry): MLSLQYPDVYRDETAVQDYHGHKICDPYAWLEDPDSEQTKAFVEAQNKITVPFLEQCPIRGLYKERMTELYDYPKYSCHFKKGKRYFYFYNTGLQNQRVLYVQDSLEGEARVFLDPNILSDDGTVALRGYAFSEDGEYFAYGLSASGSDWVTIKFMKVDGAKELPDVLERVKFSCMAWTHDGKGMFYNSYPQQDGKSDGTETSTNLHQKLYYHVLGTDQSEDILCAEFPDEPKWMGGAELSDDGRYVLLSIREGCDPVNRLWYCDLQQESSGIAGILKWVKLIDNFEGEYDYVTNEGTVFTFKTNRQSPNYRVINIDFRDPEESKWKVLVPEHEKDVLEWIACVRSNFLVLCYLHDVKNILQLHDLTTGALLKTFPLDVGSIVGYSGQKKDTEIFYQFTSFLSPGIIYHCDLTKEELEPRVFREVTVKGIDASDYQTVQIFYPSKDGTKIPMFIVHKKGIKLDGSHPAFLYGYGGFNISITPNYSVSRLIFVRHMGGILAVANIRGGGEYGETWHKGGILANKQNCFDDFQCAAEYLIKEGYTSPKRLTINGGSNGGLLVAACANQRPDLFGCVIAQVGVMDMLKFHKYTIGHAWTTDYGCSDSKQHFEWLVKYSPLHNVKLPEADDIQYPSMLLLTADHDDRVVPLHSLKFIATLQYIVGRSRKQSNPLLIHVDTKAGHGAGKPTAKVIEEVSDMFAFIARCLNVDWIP

[1] = Half life in rat liver microsome; assay type: ADME; details: liver microsomes
In short: (§1)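 Stability on incubation with rat or human liver microsomes, expressed as half-life.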

[2] = Half life in human liver microsome; assay type: ADME; details: liver microsomes; in short: as §1
Cytochrome P450 2D6 = Cytochrome P450 2D6 (Homo sapiens, UniProt P10635); assay: Inhibition of CYP2D6; assay type: ADME
Sequence of Cytochrome P450 2D6 (P10635 whole entry): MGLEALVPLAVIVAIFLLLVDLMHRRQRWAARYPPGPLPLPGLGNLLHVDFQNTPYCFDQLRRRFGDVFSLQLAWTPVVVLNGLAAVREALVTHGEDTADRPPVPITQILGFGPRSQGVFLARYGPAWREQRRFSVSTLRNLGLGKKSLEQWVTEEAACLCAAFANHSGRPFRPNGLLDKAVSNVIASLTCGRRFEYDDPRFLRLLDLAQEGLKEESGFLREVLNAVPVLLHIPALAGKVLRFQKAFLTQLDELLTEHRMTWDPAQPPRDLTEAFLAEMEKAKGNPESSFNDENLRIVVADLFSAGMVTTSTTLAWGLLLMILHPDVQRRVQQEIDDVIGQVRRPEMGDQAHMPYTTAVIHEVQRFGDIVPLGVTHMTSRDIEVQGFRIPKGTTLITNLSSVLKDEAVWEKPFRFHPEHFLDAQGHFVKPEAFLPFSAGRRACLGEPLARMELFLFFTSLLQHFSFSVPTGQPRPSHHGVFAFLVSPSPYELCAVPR

Cytochrome P450 2C9 = Cytochrome P450 2C9 (Homo sapiens, UniProt P11712); assay: Inhibition of CYP2C9; assay type: ADME
Sequence of Cytochrome P450 2C9 (P11712 whole entry): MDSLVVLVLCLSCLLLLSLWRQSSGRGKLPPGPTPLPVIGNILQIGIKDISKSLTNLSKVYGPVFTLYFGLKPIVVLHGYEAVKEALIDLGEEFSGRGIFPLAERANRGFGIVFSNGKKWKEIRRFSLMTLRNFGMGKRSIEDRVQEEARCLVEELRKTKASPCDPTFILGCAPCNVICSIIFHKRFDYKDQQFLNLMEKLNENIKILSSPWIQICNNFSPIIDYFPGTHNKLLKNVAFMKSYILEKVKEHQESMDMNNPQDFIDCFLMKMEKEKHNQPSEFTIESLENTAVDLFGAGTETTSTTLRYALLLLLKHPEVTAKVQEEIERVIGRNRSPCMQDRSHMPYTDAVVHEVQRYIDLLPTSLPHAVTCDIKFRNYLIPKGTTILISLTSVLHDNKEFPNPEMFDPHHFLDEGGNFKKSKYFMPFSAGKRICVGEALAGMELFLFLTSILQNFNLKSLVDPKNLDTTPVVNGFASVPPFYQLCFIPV

Cytochrome P450 3A4 = Cytochrome P450 3A4 (Homo sapiens, UniProt P08684); assay: Inhibition of CYP3A4; assay type: ADME
Sequence of Cytochrome P450 3A4 (P08684 whole entry): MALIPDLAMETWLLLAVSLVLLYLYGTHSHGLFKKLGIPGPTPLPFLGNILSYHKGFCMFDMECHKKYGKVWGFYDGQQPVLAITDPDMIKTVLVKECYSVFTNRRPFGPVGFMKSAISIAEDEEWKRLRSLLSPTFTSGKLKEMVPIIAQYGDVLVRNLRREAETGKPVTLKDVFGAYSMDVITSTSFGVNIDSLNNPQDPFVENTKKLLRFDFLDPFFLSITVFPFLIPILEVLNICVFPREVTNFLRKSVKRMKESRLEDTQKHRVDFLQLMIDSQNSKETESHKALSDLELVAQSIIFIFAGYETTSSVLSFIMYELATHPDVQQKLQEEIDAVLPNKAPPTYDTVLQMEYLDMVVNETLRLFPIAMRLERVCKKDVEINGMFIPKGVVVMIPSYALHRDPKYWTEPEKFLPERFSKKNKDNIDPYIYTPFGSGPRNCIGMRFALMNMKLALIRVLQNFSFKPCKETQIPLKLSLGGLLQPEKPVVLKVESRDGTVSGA

[3] = Plasma clearance in Sprague-Dawley rat at 5 mg/kg, po; assay type: ADME, organism-based; set-up: dose 5 mg/kg, route oral
In short: (§2)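 Pharmacokinetics in rat dosed at 5 mg/kg and in dog and monkey dosed at 2.5 mg/kg. Cmax, t1/2 (terminal) and AUC were taken from oral dosing. F is oral bioavailability. Vss is volume of distribution at steady state.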

Rattus norvegicus [4] = assay: Volume of distribution at steady state in Sprague-Dawley rat at 5 mg/kg, po; assay type: ADME, organism-based; set-up: dose 5 mg/kg, route oral; details: in vivo; in short: as §2
[5] = Cmax in Sprague-Dawley rat at 5 mg/kg, po; assay type: ADME, organism-based; set-up: dose 5 mg/kg, route oral; details: in vivo; in short: as §2
[6] = Half life in Sprague-Dawley rat at 5 mg/kg, po; assay type: ADME, organism-based; set-up: dose 5 mg/kg, route oral; details: in vivo; in short: as §2
Rattus norvegicus [7] = assay: AUC in Sprague-Dawley rat at 5 mg/kg, po; assay type: ADME, organism-based, Plasma; set-up: dose 5 mg/kg, route oral; details: in vivo; in short: as §2
[8] = Oral bioavailability in Sprague-Dawley rat at 5 mg/kg, po; assay type: ADME, organism-based; details: in vivo; in short: as §2
[9] = Plasma clearance in dog at 2.5 mg/kg, po; assay type: ADME, organism-based, Canis lupus familiaris; set-up: dose 2.5 mg/kg, route oral; in short: as §2
[10] = Cmax in dog at 2.5 mg/kg, po; assay type: ADME, organism-based, Canis lupus familiaris; set-up: dose 2.5 mg/kg, route oral; details: in vivo; in short: as §2
[11] = Half life in dog at 2.5 mg/kg, po; assay type: ADME, organism-based, Canis lupus familiaris; set-up: dose 2.5 mg/kg, route oral; details: in vivo; in short: as §2
Canis familiaris = assay: AUC in dog at 2.5 mg/kg, po; assay type: ADME, organism-based, Canis lupus familiaris, Plasma; set-up: dose 2.5 mg/kg, route oral; details: in vivo; in short: as §2
[12] = Oral bioavailability in dog at 2.5 mg/kg, po; assay type: ADME, organism-based, Canis lupus familiaris; details: in vivo; in short: as §2
Rattus norvegicus [13] = assay: Reduction of glucose level in ZDF rat at 0.3 mg/kg, po by […]; assay type: functional; set-up: scale not given: the % may be the effect or the level left
In short: (§3)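 Female Zucker diabetic fatty rats, 10 weeks old, fasted overnight (n = 10/group). They were dosed orally with vehicle or inhibitor at 0.3, 1 or 3 mg/kg at t = −240 min and allowed to feed at t = 0. Blood glucose lowering was measured relative to vehicle.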

Rattus norvegicus [14] = assay: Reduction of glucose level in ZDF rat at 1 mg/kg, po […]; assay type: functional; set-up: scale not given: the % may be the effect or the level left; in short: as §3
Rattus norvegicus [15] = assay: Reduction of glucose level in ZDF rat at 3 mg/kg, po […]; assay type: functional; set-up: scale not given: the % may be the effect or the level left; in short: as §3
[16] = Plasma concentration in ZDF rat at 1 mg/kg after 240 mins; assay type: ADME, organism-based; set-up: dose 1 mg/kg
In short: (§4)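 Female ZDF rats, 10 weeks old, fasted overnight and dosed orally at 1 mg/kg four hours before feeding (t = 0). Plasma drug concentration and the matching plasma DPP4 inhibition were determined at t = 0 and t = 240 min.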

Rattus norvegicus [17] = assay: Inhibition of DPP4 in ZDF rat at 1 mg/kg after 240 mins; assay type: functional; details: 4 h; in short: as §4

Compound: CS(=O)(=O)c1cccc(-c2ncnc(N3CC(N)C(c4cc(F)c(F)cc4F)C3)n2)c1 (centres undefined)
- pKi (Prolyl endopeptidase FAP): < 4.52
- pKi (Prolyl endopeptidase): < 4.52
- half-life [1]: > 3 h
- half-life [2]: > 3 h
- pIC50 (Cytochrome P450 2D6): < 5.00
- pIC50 (Cytochrome P450 2C9): < 5.00
- pIC50 (Cytochrome P450 3A4): < 5.00
- CL/F [3]: 2.5 mL/min/kg
- Vdss (Rattus norvegicus [4]): 1.15 L/kg
- Cmax [5]: 1970 ng/mL
- half-life [6]: 5.5 h
- AUC (Rattus norvegicus [7]): 24400 ng·h/mL
- bioavailability [8]: 74%
- CL/F [9]: 3.5 mL/min/kg
- Cmax [10]: 691 ng/mL
- half-life [11]: 14.9 h
- AUC (Canis familiaris): 12200 ng·h/mL
- bioavailability [12]: 100%
- Activity (Rattus norvegicus [13]): -32%
- Activity (Rattus norvegicus [14]): -39%
- Activity (Rattus norvegicus [15]): -37%
- concentration at 4 h [16]: 373 ng/mL
- inhibition in vivo at 1 mg/kg (Rattus norvegicus [17]): > 98%

Compound: COc1cccc(CN(C)C(=O)N2CC(N)C(c3ccc(Cl)cc3Cl)C2)c1 (racemic)
- half-life [1]: > 3 h
- half-life [2]: > 3 h

Compound: NC1CN(Cc2ccccc2)CC1c1ccc(Cl)cc1Cl (centres undefined)
- half-life [1]: > 3 h
- half-life [2]: > 3 h

Compound: NC1CN(c2ccccc2)CC1c1ccc(Cl)cc1Cl (racemic)
- half-life [1]: > 3 h
- half-life [2]: > 3 h

Compound: Cl.NC1CN(c2cc(-c3ccsc3)ncn2)CC1c1cc(F)c(F)cc1F (centres undefined)
- half-life [1]: > 3 h
- half-life [2]: > 3 h
- pIC50 (Cytochrome P450 2D6): 5.96

Compound: CS(=O)(=O)c1cccc(-c2cc(N3CC(N)C(c4cc(F)c(F)cc4F)C3)ncn2)c1 (centres undefined)
- pKi (Prolyl endopeptidase FAP): < 4.52
- pKi (Prolyl endopeptidase): < 4.52
- half-life [1]: > 3 h
- half-life [2]: > 3 h
- CL/F [3]: 4.33 mL/min/kg
- Vdss (Rattus norvegicus [4]): 1.44 L/kg
- Cmax [5]: 1810 ng/mL
- half-life [6]: 3.8 h
- AUC (Rattus norvegicus [7]): 22000 ng·h/mL
- bioavailability [8]: 110%

Compound: NC1CN(c2cc(-c3ccccc3)ncn2)CC1c1cc(F)c(F)cc1F (centres undefined)
- half-life [1]: > 3 h
- half-life [2]: > 3 h

Compound: NC1CN(c2cc(-c3ccsc3)ncn2)CC1c1cc(F)c(F)cc1Cl (racemic)
- half-life [1]: > 3 h
- half-life [2]: > 3 h

Compound: Cc1ccc(S(=O)(=O)N2CC(N)C(c3ccc(Cl)cc3Cl)C2)cc1 (racemic)
- half-life [1]: > 3 h
- half-life [2]: > 3 h

Compound: COc1ccc(-c2cnc(N3CC(N)C(c4ccc(Cl)cc4Cl)C3)nc2)cc1 (racemic)
- half-life [1]: > 3 h
- half-life [2]: > 3 h

Compound: CCN(C)C(=O)N1CC(N)C(c2ccc(Cl)cc2Cl)C1 (racemic)
- half-life [1]: > 3 h
- half-life [2]: > 3 h

Compound: NC1CN(c2cc(-c3ccc(C(=O)O)cc3)ncn2)CC1c1cc(F)c(F)cc1F (centres undefined)
- half-life [1]: > 3 h
- half-life [2]: > 3 h

Compound: CN(C)C(=O)c1cccc(-c2cc(N3CC(N)C(c4cc(F)c(F)cc4F)C3)ncn2)c1 (centres undefined)
- half-life [1]: > 3 h
- half-life [2]: > 3 h
- CL/F [3]: 12.2 mL/min/kg
- Vdss (Rattus norvegicus [4]): 1.77 L/kg
- Cmax [5]: 1270 ng/mL
- half-life [6]: 3.5 h
- AUC (Rattus norvegicus [7]): 3140 ng·h/mL
- bioavailability [8]: 42%

Compound: NC1CN(c2ccnc(-c3ccsc3)n2)CC1c1ccc(Cl)cc1Cl (racemic)
- half-life [1]: > 3 h
- half-life [2]: > 3 h
